Hits are enriched below; roughly 1.9% of the tested compounds scored in any of these assays.
SR-BI DiI inh: inhibitors of mouse SR-BI mediated HDL lipid uptake; Q61009; ldlA[mSR-BI] CHO cells, DiI-HDL uptake fluorescence, 3 h; inhibition, % at 12.5 µM; 320,000 compounds, 0.96% hits;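 active = mean replicate inhibition of at least 70% and a set share of replicates each scoring 70 or more; inconclusive = meets just one of the two criteria; inactive = fails both criteria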;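 note: 0% = median of neutral control wells and 100% = median of positive control wells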
SR-BI uptake up: activators of SR-BI mediated HDL lipid uptake; CHO ldlA[mSR-BI] cells, DiI-HDL uptake fluorescence, 3 h; 100 = double the neutral-control signal; activation, % at 12.5 µM; 320,000 compounds, 0.096% hits;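 active = mean replicate activation of at least 60% and every replicate at or above 60%; inconclusive = mean or all-replicate condition met, but not both; inactive = mean below 60% and not all replicates reaching 60%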;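 note: 0% = median plate neutral-control signal and 100% = twice that signal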
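Material – SR-BI-overexpressing, LDLR-lacking CHO cells · Medium – BSA-supplemented, HEPES-buffered Ham's F12, pH 7.4 · Doses – single concentration · Times – compound with DiI-HDL co-incubation, 3 h at 37 °C · Measured by – bottom-read fluorescence, 550/595 nm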
GRK2 inh: inhibitors of human GRK2 displacing RNA aptamer; P25098; bead flow cytometry, FAM-aptamer displacement from GRK2; inhibition of aptamer binding, % at 10 µM; 330,000 compounds, 0.59% hits;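 active = inhibition of aptamer binding above 40%, roughly 3 SD of noise, on plates passing a quality check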;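 note: median bead fluorescence of bound FAM aptamer so fluorescent compounds give negative values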
Rin1-Abl PPI inh: human Rin1-Abl interaction inhibition; AID 588664; TR-FRET Rin1/Abl binding, biochemical; 360,000 compounds, 0.4% hits; inhibition, % at 7.35 µM; in the data active = inhibition above about 5%, passing the limit was not always enough
Numbers without * were called inactive.

`Cc1ccccc1S(=O)(=O)N1CCN(c2ccc3c(c2)C2CC3CCN2C(=O)OCc2ccccc2)CC1` (centres undefined) gave Rin1-Abl PPI inh 1.
Cc1ccc(NC(=O)c2ccc3ccccc3n2)cc1S(=O)(=O)N1CCOCC1 was read as SR-BI DiI inh 95*, SR-BI uptake up -95, GRK2 inh 0 and Rin1-Abl PPI inh 1.
For Cc1[nH]n(-c2ccccc2)c(=O)c1C(c1cccc([N+](=O)[O-])c1O)c1c(C)[nH]n(-c2ccccc2)c1=O the results were SR-BI DiI inh 2, SR-BI uptake up -2, GRK2 inh 0 and Rin1-Abl PPI inh 0.
Screening CCOC(=O)C1CCN(C(=O)c2ccc(OCC(=O)Nc3ccc(OCC)cc3)c(OC)c2)CC1 returned SR-BI DiI inh 83*, SR-BI uptake up -83, GRK2 inh 2 and Rin1-Abl PPI inh 3.
For CCOc1cccc(/C=N/NC(=S)Nc2cc(S(=O)(=O)N3CCOCC3)ccc2N2CCOCC2)c1O the results were SR-BI DiI inh 94*, SR-BI uptake up -94, GRK2 inh 1 and Rin1-Abl PPI inh -3.
For Cc1cccc(Nc2nc(-c3sc(C)nc3C)cs2)c1 the results were SR-BI DiI inh 85*, SR-BI uptake up -85, GRK2 inh 0 and Rin1-Abl PPI inh -1.
For CCCn1c(=O)c2c(ncn2C)n(CCC)c1=O the results were SR-BI DiI inh 0, SR-BI uptake up 0, GRK2 inh 0 and Rin1-Abl PPI inh -2.
For COc1ccccc1/C=N\NC(=O)c1c(C)nc2ccc(Cl)cn12 the results were SR-BI DiI inh 45, SR-BI uptake up -45, GRK2 inh 0 and Rin1-Abl PPI inh -2.
`COc1ccc(-c2nn(-c3ccccc3)cc2/C=N/Nc2ccc(S(N)(=O)=O)cc2[N+](=O)[O-])cc1OC` gave SR-BI DiI inh 79*, SR-BI uptake up -79, GRK2 inh 0 and Rin1-Abl PPI inh 5.
COc1ccc([C@H]2/C=C\CN(Cc3ccc(N(C)C)cc3)[C@@H](C)C(=O)N2Cc2ccc(F)cc2)cc1 was read as SR-BI DiI inh 1, SR-BI uptake up -1, GRK2 inh 1 and Rin1-Abl PPI inh 0.
CCCCNc1c(-c2ccc(OC)c(Sc3ccc(OC)cc3)c2)nc2ccccn12 was read as SR-BI DiI inh 59, SR-BI uptake up -59, GRK2 inh 0 and Rin1-Abl PPI inh 1.
`CCN(CC)CC(O)c1ccc2ccc3ccc(O)cc3c2c1` (centres undefined) gave SR-BI DiI inh 18, SR-BI uptake up -18 and Rin1-Abl PPI inh -2.
C(=N\Nc1nc2ccccc2s1)/c1cccs1 was read as SR-BI DiI inh 0, SR-BI uptake up 0, GRK2 inh 3 and Rin1-Abl PPI inh 0.
`COc1ccccc1CCNC(=O)CSc1nnc2ccc(-c3ccncc3)nn12` gave GRK2 inh 2 and Rin1-Abl PPI inh -4.
For CC(=O)c1ccc(-c2cnc3c(NC=O)cc(-c4cnn(C)c4)cn23)cc1 the results were Rin1-Abl PPI inh -4.
CCn1c(C)c(/C=N/Nc2nc3ccccc3s2)c2ccccc21 was read as SR-BI DiI inh 112*, SR-BI uptake up -112, GRK2 inh 3 and Rin1-Abl PPI inh -2.
Screening CCC(=O)NC(NC(=S)Nc1cccc2cccnc12)C(Cl)(Cl)Cl (centres undefined) returned SR-BI DiI inh 37, SR-BI uptake up -37, GRK2 inh 0 and Rin1-Abl PPI inh -1.
For O=C(CN(c1cccc(Cl)c1)S(=O)(=O)c1ccc(Cl)cc1)NCc1ccccn1 the results were SR-BI DiI inh 83*, SR-BI uptake up -83, GRK2 inh 0 and Rin1-Abl PPI inh -1.
`COc1cc(C(=O)N2CCSCC2)ccc1OC1CCN(C(C)=O)CC1` gave SR-BI DiI inh 0, SR-BI uptake up 0, GRK2 inh 0 and Rin1-Abl PPI inh -2.
`Cc1cc(Cl)ccc1OCCCC(=O)NNC(=O)c1ccccc1O` gave SR-BI DiI inh 109*, SR-BI uptake up -109, GRK2 inh 4 and Rin1-Abl PPI inh -4.
`COc1ccc(C(=O)[C@H]2[C@H]3C(=O)N(c4ccc(OC(C)=O)cc4)C(=O)[C@H]3C3C=CC=NN32)cc1` (some centres undefined) gave SR-BI DiI inh 0, SR-BI uptake up 0, GRK2 inh 0 and Rin1-Abl PPI inh -2.

Screening data as filed in PubChem.
